Results reported in ChEMBL document CHEMBL1156807, “Catalysis and inhibition of Mycobacterium tuberculosis methionine aminopeptidase” (J Med Chem, 2010).

Legend:
[1] = Inhibition of Mycobacterium tuberculosis H37Rv MetAP1c in presence of 50 uM Fe(2+) by Met-AMC substrate hydrolysis assay
How it was run: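 Recombinant MtMetAP1c (mapB gene) was expressed in E. coli BL21(DE3) and purified as the apoenzyme (0.5 µM). It was activated with FeCl2 50 µM plus 100 µM ascorbic acid, CoCl2 10 µM, MnCl2 20 µM or NiCl2 20 µM. Buffer was 50 mM MOPS pH 7.5 with 100 µM Met-AMC at room temperature, read by fluorescence at ex 360/em 460.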

[2] = Inhibition of Mycobacterium tuberculosis H37Rv MetAP1c in presence of 50 uM Ni(2+) by Met-AMC substrate hydrolysis assay
[3] = Inhibition of Mycobacterium tuberculosis H37Rv MetAP1c in presence of 50 uM Co(2+) by Met-AMC substrate hydrolysis assay
[4] = Inhibition of Mycobacterium tuberculosis H37Rv MetAP1c in presence of 50 uM Mn(2+) by Met-AMC substrate hydrolysis assay
[5] = Inhibition of Mycobacterium tuberculosis MetAP1c expressed in Escherichia coli lacking endogenous MetAP by cell based Met-AMC substrate hydrolysis assay
How it was run: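 E. coli carrying a chromosomal amber mutation in EcMetAP and complemented by plasmid-borne MtMetAP1c were grown to exponential phase and washed. Cells were stored in CaCl2/Tris/glycerol at −80 °C. The assay held 150 µM Met-AMC, 5 mM CaCl2 (for permeabilization) and 50 mM Tris pH 7.5, with inhibitor at 12 serial dilutions. Fluorescence (ex 360/em 460) was read every 2 min for 6-8 hr at room temperature. IC50 came from hydrolysis rates.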

[6] = Inhibition of Mycobacterium tuberculosis MetAP1c mediated cell growth of Escherichia coli lacking endogenous MetAP complemented with MtMetAP1c after 72 hrs by resazurin dye reduction method

SMILES	IC50 [1] [µM]	IC50 [2] [µM]	IC50 [3] [µM]	IC50 [4] [µM]	IC50 [5] [µM]	IC50 [6] [µM]
O=C(O)c1ccc(-c2ccccc2Cl)o1	> 500	> 500	> 500	16		
O=C(O)c1ccc(-c2cc(Cl)ccc2Cl)o1	> 500	> 500	> 500	14	623	> 1000
Cc1ccsc1-c1ccc(O)c(O)c1	1.4	60	38	14	35	89.5
Cc1nc(-c2ccc(O)c(O)c2)cs1	3.6	104	76	37	20	208
Cc1ccc(CSc2nnc(N)[nH]2)cc1	> 500	2.5	0.69	26	281	> 1000
Fc1ccc(CSc2nnc[nH]2)cc1	> 500		2	143		
Nc1nnc(SCc2ccc(F)cc2)[nH]1	> 500	1.3	0.74	18	121	> 1000
Nc1nnc(SCc2ccc(Cl)cc2Cl)[nH]1	40			2		
